Experimental findings from ChEMBL document CHEMBL1138718, “CVT-4325: a potent fatty acid oxidation inhibitor with favorable oral bioavailability” (Bioorg Med Chem Lett, 2004) are described below.

The nature of series [1]: Oral bioavailability in rat (dose 2 mg/kg). Format: ADME, organism-based. The note with it: in vivo.
The nature of series [2]: Area under curve for the compound was determined in rats after 2 mg/kg oral dose. Format: ADME, organism-based. Set-up: dose 2 mg/kg, route oral. The note with it: rat, in vivo.
Series [3] in a line: Half life in rats after 1 mg/kg intravenous dose. The note with it: rat, in vivo.
Series [4] in a line: Plasma clearance in rats after 1 mg/kg intravenous dose. The following applies: rat; for clearance: plasma.
A short description of series [5]: Metabolic stability as percent of drug remaining after incubation with human liver S9 for 30 min was determined. The note with it: for remaining at 0.5 h: liver S9, read-out: Activity. Format: ADME, subcellular, Liver S9 fraction. The procedure, abridged:
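Incubation with human liver S9 (2 mg/mL) plus NADPH for 30 min, read as percent parent remaining. A standard was run in every assay, and data were accepted only if the standard fell within ±5% of its historical mean.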

Series [6] is described as follows: Plasma clearance in dog after 1 mg/kg intravenous dose. The note with it: in vivo.
The nature of series [7]: Half life in dog after 1 mg/kg intravenous dose. The note with it: in vivo.
Series [8] is described as follows: Area under curve for the compound was determined in dog after 4 mg/kg oral dose. Format: ADME, organism-based, Canis lupus familiaris. Set-up: dose 4 mg/kg, route oral. The note with it: in vivo.
Series [9] in a line: Bioavailability in dog after 4 mg/kg oral dose. Format: ADME, organism-based, Canis lupus familiaris. The note with it: in vivo.
Series [10] is described as follows: Half life in dog after 1 mg/kg intravenous dose. The following applies: in vivo. The source holds these as a separate data set.
The nature of series [11]: Bioavailability in dog after 5 mg/kg oral dose. The following applies: in vivo. Format: ADME, organism-based, Canis lupus familiaris.
A short description of series [12]: Area under curve for the compound was determined in dog after 5 mg/kg oral dose. Format: ADME, organism-based, Canis lupus familiaris. Set-up: dose 5 mg/kg, route oral. The following applies: in vivo.
Series [13] is described as follows: Plasma clearance in dog after 1 mg/kg intravenous dose. The following applies: in vivo. This is another data set of the same source.

On to `Cc1nc2cc(OC[C@H](O)CN3CCN(CC(=O)Nc4c(C)cccc4C)CC3)ccc2s1`, for which, in series [1], the F is listed as 19%. In series [2], the AUC – broadly, concentration integrated over time – is 30.5 ng·h/mL. For the same compound, in series [3], the half-life – broadly, the time needed for the level to fall by half in the phase considered – was 1.4 h. The compound further displayed a Plasma clearance in [4] (in vivo) of 54.5 mL/min/kg. For `Cc1nc2cc(OC[C@H](O)CN3CCN(Cc4noc(-c5ccc(Cl)cc5)n4)CC3)ccc2s1`, the remaining at 0.5 h in series [5] came to 48%. Turning to `Cc1nc2cc(OC[C@H](O)CN3CCN(Cc4noc(-c5cccc(F)c5)n4)CC3)ccc2s1`, the remaining at 0.5 h in [5] turned out to be 42%. As for `Cc1nc2cc(OC[C@H](O)CN3CCN(Cc4noc(-c5ccc(C(C)(C)C)cc5)n4)CC3)ccc2s1`, the remaining at 0.5 h in [5] was 18%. Same read-out and setting: to `Cc1nc2cc(OC[C@H](O)CN3CCN(Cc4csc(-c5ccc(C(F)(F)F)cc5)n4)CC3)ccc2s1` belongs 40%; to `Cc1nc2cc(OC[C@H](O)CN3CCN(Cc4nnc(-c5ccc(C(C)(C)C)cc5)o4)CC3)ccc2s1`, 25%. For the compound `Cc1nc2cc(OC[C@H](O)CN3CCN(Cc4nc(-c5ccc(Cl)c(Cl)c5)no4)CC3)ccc2s1`, the remaining at 0.5 h in [5] stood at 36%. On to `Cc1nc2cc(OC[C@H](O)CN3CCN(Cc4noc(-c5ccc(F)cc5)n4)CC3)ccc2s1`, for which, in series [5], the remaining at 0.5 h is 50%. Regarding `COc1ccc(-c2nc(CN3CCN(C[C@@H](O)COc4ccc5sc(C)nc5c4)CC3)no2)cc1`, in [5], the remaining at 0.5 h stood at 39%.

Regarding `Cc1nc2cc(OC[C@H](O)CN3CCN(Cc4nc(-c5ccc(C(F)(F)F)cc5)no4)CC3)ccc2s1`, the remaining at 0.5 h in series [5] came out at 72%. Still for that read-out and setting: with `Cc1nc2cc(OC[C@H](O)CN3CCN(Cc4noc(-c5cccc(Cl)c5)n4)CC3)ccc2s1` the figure was 38%. Same read-out and setting: to `Cc1nc2cc(OC[C@H](O)CN3CCN(Cc4nc(-c5ccc(Cl)cc5Cl)no4)CC3)ccc2s1` belongs 29%.

With `Cc1cccc(-c2nc(CN3CCN(C[C@@H](O)COc4ccc5sc(C)nc5c4)CC3)no2)c1`, in series [5], the remaining at 0.5 h turned out to be 31%. In the case of `Cc1nc2cc(OC[C@H](O)CN3CCN(Cc4nnc(-c5ccc(C(F)(F)F)cc5)o4)CC3)ccc2s1`, in [5], the remaining at 0.5 h came to 49%. Consider `Cc1nc2cc(OC[C@H](O)CN3CCN(Cc4nc(-c5ccc(C(C)C)cc5)no4)CC3)ccc2s1`, for which, in [5], the remaining at 0.5 h was 21%. Same read-out and setting: to `Cc1nc2cc(OC[C@H](O)CN3CCN(Cc4nnc(-c5ccc(Cl)cc5)o4)CC3)ccc2s1` belongs 34%; to `Cc1nc2cc(OC[C@H](O)CN3CCN(Cc4noc(-c5ccc(C(C)C)cc5)n4)CC3)ccc2s1`, 31%. For `Cc1nc2cc(OC[C@H](O)CN3CCN(Cc4noc(-c5ccc(Cl)cc5Cl)n4)CC3)ccc2s1`, the remaining at 0.5 h in [5] was found to be 33%. Take `Cc1nc2cc(OC[C@H](O)CN3CCN(Cc4noc(-c5ccc(C#N)cc5)n4)CC3)ccc2s1`: the remaining at 0.5 h in series [5] was 56%. As for `Cc1nc2cc(OC[C@H](O)CN3CCN(Cc4noc(-c5ccc(C(F)(F)F)cc5)n4)CC3)ccc2s1`, the Plasma clearance in series [6] came to 12.2 mL/min/kg. Further, the results for the half-life in series [7] and in series [3] were 13.6 h and 3.2 h, respectively. In [1], the bioavailability (as a rule, dose-corrected exposure relative to a reference, in per cent) worked out at 38%. Moreover, the exposure (AUC) in series [8] came out at 1776 ng·h/mL; in series [2] (read-out: AUC) it was 282 ng·h/mL. Also, the clearance (in general, the volume of plasma or blood freed of the substance per unit of time) in series [4] was found to be 22.5 mL/min/kg. In series [9], this compound yielded a Bioavailabiility of 93%. In addition, the remaining at 0.5 h in series [5] amounted to 74%. Take `Cc1nc2cc(OC[C@H](O)CN3CCN(Cc4nc(-c5ccc(Cl)cc5)no4)CC3)ccc2s1`: in series [5], the remaining at 0.5 h was 66%. The same measure, in the same setting: with `Cc1nc2cc(OC[C@H](O)CN3CCN(Cc4coc(-c5ccc(C(F)(F)F)cc5)n4)CC3)ccc2s1` the figure was 43%. Turning to `Cc1nc2cc(OC[C@H](O)CN3CCN(Cc4noc(-c5ccc(C(F)(F)F)cc5)n4)C[C@@H]3C)ccc2s1`, the bioavailability in series [1] stood at 29%. Also, the half-life in series [10] is 65 h; in [3] it was 4 h. Moreover, the AUC in series [2] (read-out: AUC) worked out at 253 ng·h/mL; in series [12] it was 1093 ng·h/mL. In series [4], the clearance was determined as 19.7 mL/min/kg. In addition, the Bioavailabiility in [11] was determined as 30%. Also, the remaining at 0.5 h in series [5] was 43%. In [13], this compound registered a Plasma clearance of 4.6 mL/min/kg. In the case of `Cc1nc2cc(OC[C@H](O)CN3CCN(Cc4nc(-c5ccc(C(F)(F)F)cc5)sc4C)CC3)ccc2s1`, in series [5], the remaining at 0.5 h was 40%. Turning to `Cc1nc2cc(OC[C@H](O)CN3CCN(Cc4noc(-c5ccc(Cl)c(Cl)c5)n4)CC3)ccc2s1`, the remaining at 0.5 h in [5] was 30%. Regarding `Cc1nc2cc(OC[C@H](O)CN3CCN(Cc4nc(-c5ccc(C(C)(C)C)cc5)no4)CC3)ccc2s1`, the remaining at 0.5 h in [5] is 39%. `Cc1nc2cc(OC[C@H](O)CN3CCN(Cc4noc(-c5ccc(Cl)cc5Cl)n4)C[C@@H]3C)ccc2s1` (stereo in doubt; 31): the remaining at 0.5 h in [5] was 17%. In the case of `Cc1nc2cc(OC[C@H](O)CN3CCN(Cc4noc(-c5ccc(Cl)cc5Cl)n4)C[C@@H]3C)ccc2s1` (stereo in doubt; 32), the Activity in [5] (s9, 0.5 h, 0.5 h) turned out to be 30%.
